Experimental data reported in ChEMBL document CHEMBL2062507, “Myxobacteria versus sponge-derived alkaloids: the bengamide family identified as potent immune modulating agents by scrutiny of LC-MS/ELSD libraries” (Bioorg Med Chem, 2012).
Active and inactive are the calls of the source. The rule behind the calls is not given here.

How the values were obtained:
RAW264.7 [1] = test: Cytotoxicity against mouse RAW264.7 cells after 18 hrs by MTT assay; assay type: cell-based; conditions: RAW264.7, 18 h
HCT-116 = test: Cytotoxicity against human HCT116 cells after 48 hrs by SRB assay; assay type: functional, cell-based; conditions: HCT-116, 48 h
[2] = Inhibition of LPS-stimulated NFkappaB activation transfected in mouse RAW264.7 cells after 18 hrs by luciferase reporter gene assay; conditions: RAW264.7, 18 h
RAW264.7 [3] = test: Inhibition of LPS-stimulated NFkappaB activation transfected in mouse RAW264.7 cells at 0.01 to 10 uM after 4 hrs by measuring IKappaBalpha phosphorylation by Western blot analysis; assay type: cell-based
Outline: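 RAW264.7 cells grown near confluent in 6-well plates and given increasing compound concentrations with LPS for 4 h at 37 °C. Lysed in SDS loading buffer, run on 4–15% SDS-PAGE gels and blotted. Probed with anti-phospho-IκB and anti-IκB (1:1000), then HRP secondary. Detected by chemiluminescence on film, β-actin as loading control.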

RAW264.7 [4] = test: Antiinflammatory activity in mouse RAW264.7 cells assessed as inhibition of LPS-stimulated nitric oxide production up to 10 uM after 30 mins by Greiss method; assay type: functional, cell-based
Outline: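 RAW264.7 cells grown 24 h in RPMI1640 in 96-well plates, then given fresh medium with compound and E. coli 055:B5 LPS. Supernatant mixed with Griess reagent (sulfanilamide, N-1-naphthylethylenediamine, H3PO4) for 30 min at room temperature in the dark. Absorbance read at 530 nm and converted to nitrite using a sodium nitrite standard curve.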

RAW264.7 [5] = test: Antiinflammatory activity in mouse RAW264.7 cells assessed as inhibition of LPS-stimulated iNOS expression up to 10 uM by quantitative RT-PCR analysis; assay type: functional, cell-based
Outline: (§1)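 LPS (100 ng/mL)-stimulated RAW264.7 cells co-treated with compound at 0.01–10 μM. Total RNA (0.5 μg) DNase I-treated, reverse transcribed, cDNAs pooled per condition, SYBR Green real-time PCR array. mRNA normalised to GAPDH. Three independent experiments, one-way ANOVA, p<0.05 taken as significant.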

RAW264.7 [6] = test: Antiinflammatory activity in mouse RAW264.7 cells assessed as inhibition of LPS-stimulated TNFalpha expression up to 10 uM by quantitative RT-PCR analysis; assay type: functional, cell-based; outline: as §1
RAW264.7 [7] = test: Antiinflammatory activity in mouse RAW264.7 cells assessed as inhibition of LPS-stimulated IL-6 expression up to 10 uM by quantitative RT-PCR analysis; assay type: functional, cell-based; outline: as §1
RAW264.7 [8] = test: Antiinflammatory activity in mouse RAW264.7 cells assessed as inhibition of LPS-stimulated MCP1 expression up to 10 uM by quantitative RT-PCR analysis; assay type: functional, cell-based; outline: as §1

CO[C@@H](C(=O)N[C@H]1CC[C@@H](OC(=O)C2CCCCC2)CN(C)C1=O)[C@H](O)[C@@H](O)[C@H](O)/C=C/C(C)(C)C
IC50 (RAW264.7 [1]): > 50000 nM
IC50 (HCT-116): 40 nM
IC50 [2]: 500 nM

CCC(C)/C=C/[C@@H](O)[C@H](O)[C@@H](O)[C@@H](OC)C(=O)N[C@H]1CCCCNC1=O (mixture of isomers)
IC50 (RAW264.7 [1]): > 50000 nM
IC50 (HCT-116): 1100 nM
IC50 [2]: 2000 nM

CCC(C)/C=C/[C@@H](O)[C@H](O)[C@@H](O)[C@@H](OC)C(=O)N[C@H]1CCCCN(C)C1=O (mixture of isomers)
IC50 (RAW264.7 [1]): > 50000 nM
IC50 (HCT-116): 1500 nM
IC50 [2]: 2000 nM

CCCCCCCCCCCCCC(=O)O[C@H]1CC[C@H](NC(=O)[C@H](OC)[C@H](O)[C@@H](O)[C@H](O)/C=C/C(C)C)C(=O)NC1 [BENGAMIDE A]
IC50 (RAW264.7 [1]): > 50000 nM
IC50 (HCT-116): 18 nM
inhibition (RAW264.7 [3]): Active
Activity (RAW264.7 [4]): inactive
Activity (RAW264.7 [5]): inactive
Activity (RAW264.7 [6]): Dose-dependent effect
IC50 (RAW264.7 [6]): 500 nM
Activity (RAW264.7 [7]): Dose-dependent effect
IC50 (RAW264.7 [7]): 1000 nM
Activity (RAW264.7 [8]): Dose-dependent effect
IC50 (RAW264.7 [8]): 500 nM
IC50 [2]: 75 nM

CCCCCCCCCCCCCC(=O)O[C@H]1CC[C@H](NC(=O)[C@H](OC)[C@H](O)[C@@H](O)[C@H](O)/C=C/C(C)C)C(=O)N(C)C1 [BENGAMIDE B]
IC50 (RAW264.7 [1]): > 50000 nM
IC50 (HCT-116): 2 nM
inhibition (RAW264.7 [3]): Active
Activity (RAW264.7 [4]): inactive
Activity (RAW264.7 [5]): inactive
Activity (RAW264.7 [6]): Dose-dependent effect
IC50 (RAW264.7 [6]): 500 nM
Activity (RAW264.7 [7]): Dose-dependent effect
IC50 (RAW264.7 [7]): 500 nM
Activity (RAW264.7 [8]): Dose-dependent effect
IC50 (RAW264.7 [8]): 500 nM
IC50 [2]: 85 nM

CO[C@@H](C(=O)N[C@H]1CCCCNC1=O)[C@H](O)[C@@H](O)[C@H](O)/C=C/C(C)C [BENGAMIDE E]
IC50 (RAW264.7 [1]): > 50000 nM
IC50 (HCT-116): 60 nM
inhibition (RAW264.7 [3]): Active
IC50 [2]: 7500 nM

CCCCCCCCCCCCCC(=O)O[C@H](/C=C/C(C)C)[C@H](O)[C@@H](O)[C@@H](OC)C(=O)N[C@H]1CCCCNC1=O [BENGAMIDE P]
IC50 (HCT-116): 730 nM

CC1=C(O)C(=O)C=C2C1=CC=C1[C@@]2(C)CC[C@@]2(C)[C@@H]3C[C@](C)(C(=O)O)CC[C@]3(C)CC[C@]12C [CELASTROL]
IC50 (RAW264.7 [1]): > 50000 nM
IC50 [2]: 200 nM
